For 1 molecule, T/C and Activity results are on record in ChEMBL document CHEMBL3244396, “Synthesis and antileukemic activity of 5-substituted 2,3-dihydro-6,7-bis(hydroxymethyl)-1H-pyrrolizine diesters” (J Med Chem, 1977).

The subject of series [1] is P388. Kind of series: Antitumor activity against mouse P388 cells allografted in female CDF1 mouse assessed as disease cures by measuring 30-days host survival at 100 mg/kg, ip administered daily for 9 days as saline with Tween-80 solution starting 24 hrs after tumor inoculation relative to control. Type of series: functional. Conditions: route intraperitoneal. An outline of the steps: (§1)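 P388 ascitic cell inoculum given ip to CDF1 mice of the sex in each line. Nine daily ip doses in saline with Tween-80 as vehicle, starting 24 h after inoculation. Median survival time expressed as %T/C (>125 significant); "cure" defined as 30-day survival.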

The test system of series [2] is Mus musculus. Kind of series: Toxicity in male CDF1 mouse allografted with mouse P388 cells assessed as animal survival at 50 mg/kg, ip administered daily for 9 days as saline with Tween-80 solution starting 24 hrs after tumor inoculation. Type of series: organism-based. The arrangement: dose 50 mg/kg, route intraperitoneal. Conditions: in vivo. An outline of the steps:
(§2)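 P-388 leukemia ascitic fluid implanted ip. Compound dosed ip in saline with Tween-80 vehicle, once daily for nine doses from 24 h after tumor inoculation. Acute toxicity scored as toxicity-day survivors per group. Survival was followed up to 30 days, with 30-day survival counted as "cure". Follows NCI screening protocols.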

The test system of series [3] is P388. Kind of series: Antitumor activity against mouse P388 cells allografted in female CDF1 mouse assessed as change in body weight at 25 mg/kg, ip administered daily for 9 days as saline with Tween-80 solution starting 24 hrs after tumor inoculation. The format is functional. Conditions: route intraperitoneal. An outline of the steps: (§3)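 Ascitic fluid carrying P388 cells was inoculated ip. Compound was given ip in nine daily doses, starting 24 h after inoculation, in Klucel (hydroxypropylcellulose) suspension or in saline with Tween-80. Body-weight difference (treated minus control) was recorded on day 5. Survival was scored as %T/C of median survival time, and 30-day survival counted as cure.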

Series [4] concerns P388. The experiment in a line: Antitumor activity against mouse P388 cells allografted in female CDF1 mouse assessed as disease cures by measuring 30-days host survival at 400 mg/kg, ip administered daily for 9 days as saline with Tween-80 solution starting 24 hrs after tumor inoculation relative to control. Type of series: functional. Conditions: route intraperitoneal. An outline of the steps:
as §1

The test system of series [5] is P388. Kind of series: Antitumor activity against mouse P388 cells allografted in female CDF1 mouse assessed as disease cures by measuring 30-days host survival at 200 mg/kg, ip administered daily for 9 days as saline with Tween-80 solution starting 24 hrs after tumor inoculation relative to control. The format is functional. The note with it: route intraperitoneal. An outline of the steps: as §1

Series [6] has as its system P388. The experiment in a line: Antitumor activity against mouse P388 cells allografted in male CDF1 mouse assessed as disease cures by measuring 30-days host survival at 25 mg/kg, ip administered daily for 9 days as saline with Tween-80 solution starting 24 hrs after tumor inoculation relative to control. Type of series: functional. The note with it: route intraperitoneal. An outline of the steps:
as §1

Series [7] has as its system P388. Kind of series: Antitumor activity against mouse P388 cells allografted in female CDF1 mouse assessed as change in body weight at 50 mg/kg, ip administered daily for 9 days as saline with Tween-80 solution starting 24 hrs after tumor inoculation. Conditions: route intraperitoneal. The format is functional. An outline of the steps: as §3
Series [8] has as its system P388. The experiment in a line: Antitumor activity against mouse P388 cells allografted in female CDF1 mouse assessed as change in body weight at 200 mg/kg, ip administered daily for 9 days as saline with Tween-80 solution starting 24 hrs after tumor inoculation. Conditions: route intraperitoneal. Type of series: functional. An outline of the steps:
as §3

The test system of series [9] is P388. The experiment in a line: Antitumor activity against mouse P388 cells allografted in female CDF1 mouse assessed as change in body weight at 400 mg/kg, ip administered daily for 9 days as saline with Tween-80 solution starting 24 hrs after tumor inoculation. Conditions: route intraperitoneal. Type of series: functional. An outline of the steps: as §3
For series [10], the system named is Mus musculus. The experiment in a line: Toxicity in female CDF1 mouse allografted with mouse P388 cells assessed as animal survival at 100 mg/kg, ip administered daily for 9 days as saline with Tween-80 solution starting 24 hrs after tumor inoculation. The note with it: in vivo. The arrangement: dose 100 mg/kg, route intraperitoneal. The format is organism-based. An outline of the steps:
as §2

Series [11] concerns P388. The experiment in a line: Antitumor activity against mouse P388 cells allografted in male CDF1 mouse assessed as disease cures by measuring 30-days host survival at 50 mg/kg, ip administered daily for 9 days as saline with Tween-80 solution starting 24 hrs after tumor inoculation relative to control. Type of series: functional. Conditions: route intraperitoneal. An outline of the steps:
as §1

For series [12], the system named is P388. Kind of series: Antitumor activity against mouse P388 cells allografted in male CDF1 mouse assessed as disease cures by measuring 30-days host survival at 100 mg/kg, ip administered daily for 9 days as saline with Tween-80 solution starting 24 hrs after tumor inoculation relative to control. The note with it: route intraperitoneal. The format is functional. An outline of the steps: as §1

In series [13] the test system is P388. Kind of series: Antitumor activity against mouse P388 cells allografted in female CDF1 mouse assessed as disease cures by measuring 30-days host survival at 25 mg/kg, ip administered daily for 9 days as saline with Tween-80 solution starting 24 hrs after tumor inoculation relative to control. Type of series: functional. The note with it: route intraperitoneal. An outline of the steps:
as §1

Series [14] relates to P388. Kind of series: Antitumor activity against mouse P388 cells allografted in female CDF1 mouse assessed as disease cures by measuring 30-days host survival at 50 mg/kg, ip administered daily for 9 days as saline with Tween-80 solution starting 24 hrs after tumor inoculation relative to control. The note with it: route intraperitoneal. Type of series: functional. An outline of the steps: as §1

The subject of series [15] is Mus musculus. The experiment in a line: Toxicity in female CDF1 mouse allografted with mouse P388 cells assessed as animal survival at 50 mg/kg, ip administered daily for 9 days as saline with Tween-80 solution starting 24 hrs after tumor inoculation. Set-up: dose 50 mg/kg, route intraperitoneal. Conditions: in vivo. The format is organism-based. An outline of the steps: as §2

Series [16] concerns P388. The experiment in a line: Antitumor activity against mouse P388 cells allografted in male CDF1 mouse assessed as change in body weight at 100 mg/kg, ip administered daily for 9 days as saline with Tween-80 solution starting 24 hrs after tumor inoculation. Conditions: route intraperitoneal. Type of series: functional. An outline of the steps: as §3
In series [17] the test system is Mus musculus. The experiment in a line: Toxicity in female CDF1 mouse allografted with mouse P388 cells assessed as animal survival at 200 mg/kg, ip administered daily for 9 days as saline with Tween-80 solution starting 24 hrs after tumor inoculation. Type of series: organism-based. The arrangement: dose 200 mg/kg, route intraperitoneal. Conditions: in vivo. An outline of the steps:
as §2

Series [18] concerns P388. Kind of series: Antitumor activity against mouse P388 cells allografted in female CDF1 mouse assessed as change in body weight at 100 mg/kg, ip administered daily for 9 days as saline with Tween-80 solution starting 24 hrs after tumor inoculation. The note with it: route intraperitoneal. The format is functional. An outline of the steps: as §3
Series [19] deals with P388. Kind of series: Antitumor activity against mouse P388 cells allografted in male CDF1 mouse assessed as change in body weight at 50 mg/kg, ip administered daily for 9 days as saline with Tween-80 solution starting 24 hrs after tumor inoculation. Type of series: functional. The note with it: route intraperitoneal. An outline of the steps: as §3
Series [20] relates to Mus musculus. The experiment in a line: Toxicity in female CDF1 mouse allografted with mouse P388 cells assessed as animal survival at 25 mg/kg, ip administered daily for 9 days as saline with Tween-80 solution starting 24 hrs after tumor inoculation. Type of series: organism-based. Set-up: dose 25 mg/kg, route intraperitoneal. The note with it: in vivo. An outline of the steps: as §2

Series [21] deals with P388. Kind of series: Antitumor activity against mouse P388 cells allografted in male CDF1 mouse assessed as change in body weight at 25 mg/kg, ip administered daily for 9 days as saline with Tween-80 solution starting 24 hrs after tumor inoculation. Type of series: functional. Conditions: route intraperitoneal. An outline of the steps: as §3
Series [22] deals with Mus musculus. Kind of series: Toxicity in male CDF1 mouse allografted with mouse P388 cells assessed as animal survival at 100 mg/kg, ip administered daily for 9 days as saline with Tween-80 solution starting 24 hrs after tumor inoculation. The format is organism-based. The note with it: in vivo. Set-up: dose 100 mg/kg, route intraperitoneal. An outline of the steps:
as §2

Broadly, the T/C is the result in the treated group divided by that in the control group, in per cent. On to `CCCCNC(=O)OCc1c(COC(=O)NCCCC)c(-c2ccc(Cl)c(Cl)c2)n2c1CCC2`, for which the T/C is recorded as 181% in the series on P388 [1]; 84% in the series on P388 [4]; 163% in the series with P388 [5]; 138% in the series on P388 [6]; 137% in the series on P388 [11]; 160% with P388 [12]. The T/C in the series on P388 [13] is on record as 159%; in the series with P388 [14] it was 171%. Moreover, the Activity entry in the series on Mus musculus [2] was “Non-toxic”; in the series on P388 [3], -1.2 g; in the series on P388 [7] it was -1.9 g; in the series with P388 [8], -3.2 g; in the series with P388 [9] it was -3.6 g; with Mus musculus [10] it was “Non-toxic”. Besides, the Activity result is reported as “Non-toxic” with Mus musculus [15]; -0.4 g with P388 [16]; “Non-toxic” with Mus musculus [17]; -2 g in the series on P388 [18]; -1.1 g in the series with P388 [19]; “Non-toxic” in the series with Mus musculus [20]. The figures for the Activity with P388 [21] and in the series on Mus musculus [22] were -1.9 g and “Non-toxic”, respectively.
